Drawing on ChEMBL document CHEMBL1124339, “Conformationally restricted analogues of atriopeptin(103-125)amide” (J Med Chem, 1989), this text covers EC50 and Relative potency for four compounds.

Each structure is given as a SMILES string.

The species named for experiment [1] is Oryctolagus cuniculus. Description: Effective concentration in vasorelaxant assay; 0.05-0.3 uM. Type of experiment: functional.
For experiment [2], the species on record is Oryctolagus cuniculus. Description: Effective concentration in vasorelaxation assay; 0.05-0.3 uM. It is filed as functional.
The species entered for experiment [3] is Oryctolagus cuniculus. Description: Relative potency for vasorelaxant activity of the compound. It is filed as functional.
For experiment [4], the species on record is Oryctolagus cuniculus. Briefly: Relative binding potency towards vasorelaxant binding site compared to AP(103-126). In a few lines: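 Varied unlabeled peptide concentrations; started by adding membranes; 30 min at 25 °C. Filtration with ice-cold buffer, then gamma counting. Nonspecific binding measured with 10^-6 M unlabeled reference peptide. Specific binding fitted by nonlinear least squares.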

Experiment [5] relates to Atrial natriuretic peptide receptor 3 (Oryctolagus cuniculus). Description: Relative binding potency towards non-vasorelaxant binding site compared to AP(103-126).

Consider `CC[C@H](C)[C@@H]1NC(=O)[C@H](CCCN=C(N)N)NC(=O)[C@H](CC(=O)O)NC(=O)[C@H]([C@@H](C)CC)NC(=O)[C@H](CCCN=C(N)N)NC(=O)CNC(=O)CNC(=O)[C@H](Cc2ccccc2)NC(=O)[C@@H](NC(=O)[C@H](CO)NC(=O)[C@@H](N)CO)CSSC[C@@H](C(=O)N[C@@H](CC(N)=O)C(=O)N[C@@H](CO)C(=O)N[C@@H](Cc2ccccc2)C(=O)N[C@@H](CCCN=C(N)N)C(N)=O)NC(=O)CNC(=O)[C@H](CC(C)C)NC(=O)CNC(=O)[C@H](CO)NC(=O)[C@H](CCC(N)=O)NC(=O)[C@H](C)NC(=O)CNC1=O`, for which, in the experiment listed under Oryctolagus cuniculus [1], the midpoint of the response, the EC50, lay at 50 nM. For the compound `CC[C@H](C)[C@@H]1NC(=O)[C@H](CCCN=C(N)N)NC(=O)[C@H](CC(=O)O)NC(=O)[C@H]([C@@H](C)CC)NC(=O)[C@H](CCCN=C(N)N)NC(=O)CNC(=O)CNC(=O)[C@H](Cc2ccccc2)NC(=O)[C@@H](NC(=O)[C@H](CO)NC(=O)[C@@H](N)CO)CSSC[C@@H](C(=O)N[C@@H](CC(N)=O)C(=O)N[C@@H](CO)C(=O)N[C@@H](Cc2ccccc2)C(=O)N[C@@H](CCCN=C(N)N)C(=O)N[C@@H](Cc2ccc(O)cc2)C(=O)O)NC(=O)CNC(=O)[C@H](CC(C)C)NC(=O)CNC(=O)[C@H](CO)NC(=O)[C@H](CCC(N)=O)NC(=O)[C@H](C)NC(=O)CNC1=O`, the EC50 in the experiment listed under Oryctolagus cuniculus [2] came out at 50 nM; in the experiment listed under Oryctolagus cuniculus [3] it was 2.3 nM. With `CC[C@H](C)[C@@H]1NC(=O)[C@H](CCCN=C(N)N)NC(=O)[C@H](CC(=O)O)NC(=O)[C@H]([C@@H](C)CC)NC(=O)[C@H](CCCN=C(N)N)NC(=O)[C@@H](CCS)NC(=O)CNC(=O)[C@H](Cc2ccccc2)NC(=O)[C@@H](NC(=O)[C@H](CO)NC(=O)[C@@H](N)CO)CSSC[C@@H](C(=O)N[C@@H](CC(N)=O)C(=O)N[C@@H](CO)C(=O)N[C@@H](Cc2ccccc2)C(=O)N[C@@H](CCCN=C(N)N)C(N)=O)NC(=O)CNC(=O)[C@H](CC(C)C)NC(=O)CNC(=O)[C@@H](CCS)NC(=O)[C@H](CCC(N)=O)NC(=O)[C@H](C)NC(=O)CNC1=O`, the Relative potency in the experiment listed under Oryctolagus cuniculus [4] amounted to 0.071; in experiment [5] it was 2.8. `CC[C@H](C)[C@@H]1NC(=O)[C@H](CCCN=C(N)N)NC(=O)[C@H](CC(=O)O)NC(=O)[C@H]([C@@H](C)CC)NC(=O)[C@H](CCCN=C(N)N)NC(=O)[C@@H](CCSCNC(C)=O)NC(=O)CNC(=O)[C@H](Cc2ccccc2)NC(=O)[C@H](NC(=O)[C@H](CO)NC(=O)[C@@H](N)CO)CSSC[C@H](C(=O)N[C@@H](CC(N)=O)C(=O)N[C@@H](CO)C(=O)N[C@@H](Cc2ccccc2)C(=O)N[C@@H](CCCN=C(N)N)C(N)=O)NC(=O)CNC(=O)[C@H](CC(C)C)NC(=O)CNC(=O)[C@H](CSCNC(C)=O)NC(=O)[C@H](CCC(N)=O)NC(=O)[C@H](C)NC(=O)CNC1=O`: the Relative potency (in the experiment filed under Oryctolagus cuniculus [4]; in experiment [5]) was 0.15 in each case.

Broadly, the EC50 is the concentration needed to bring the measured effect to its halfway point. A high value points to a need for much substance.
